# Screens as filed in PubChem.
# Hits are enriched below; roughly 4.6% of the tested compounds scored in any of these assays.
# TAAR1 ag: human TAAR1 agonism. 360,000 compounds, 0.99% hits. Q96RJ0. CHO RD-HGA16 TAAR1, Fluo-8 calcium fluorescence; vehicle wells 0%, saturating PEA agonist 100%. activation, % at 3 µM. AID 624467;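 active = activation above the mean activation of all test compounds in the run plus 3 SD, cut at about 38% in these data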
# Target sequence (Q96RJ0 whole entry, looked up): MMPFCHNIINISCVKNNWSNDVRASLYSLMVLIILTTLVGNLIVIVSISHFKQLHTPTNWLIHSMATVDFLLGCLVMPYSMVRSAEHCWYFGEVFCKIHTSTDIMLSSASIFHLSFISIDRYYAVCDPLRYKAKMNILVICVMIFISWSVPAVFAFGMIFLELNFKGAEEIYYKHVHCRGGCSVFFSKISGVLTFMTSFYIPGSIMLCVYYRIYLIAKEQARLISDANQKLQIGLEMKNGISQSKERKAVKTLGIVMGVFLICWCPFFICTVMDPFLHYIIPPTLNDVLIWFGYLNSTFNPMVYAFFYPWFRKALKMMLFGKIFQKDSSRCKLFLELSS
#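 Assay system – CHO-derived RD-HGA16 cells with stable Gα16 and human TAAR1 · Compound dosing – one-point dosing at 3 µM (nominal) · Incubation – 17-24 h seeding, 75 min 37 °C dye, 30 min RT · Measured by – kinetic Fluo-8 calcium fluorescence · Control set – DMSO vehicle as 0%, PEA at EC100 as 100% · Repeats – single well for each compound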
# CHO parental Ca: counter-screen for OX1R antagonists: effect in parental CHO cells. 330,000 compounds, 0.63% hits. inhibition, % at 5.6 µM. AID 463079. parental CHO-K1, ATP-induced calcium, Fluo-8 fluorescence;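 active = inhibition above that plate's mean sample inhibition plus 3 SD, cut at about 26% in these data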;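 note: 0% = ATP-challenged DMSO wells and 100% = DMSO wells without ATP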
#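 Measured by: calcium-sensitive Fluo-8 fluorescence / Test system: CHO parental line / Controls: ATP-challenged DMSO wells low, unchallenged DMSO wells high / Measure: % inhibition / Compound: single nominal dose of 5.6 µM per compound / Replicates: single well per compound, no replicates / Reagent: ATP as calcium-mobilizing challenge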
# OX1R antag-1: OX1R (human) antagonism; OX1R-expressing cells, FRET antagonist read-out; AID 485270; inhibition, % at 6.6 µM; 330,000 compounds, 1.8% hits; in the data active = inhibition mostly above about 38%, no sharp cut-off; inactive = mostly below about 40%;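 note: 0% = agonist challenge alone and 100% = reference antagonist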
# TAAR1 antagonist: antagonists of human TAAR1 | inhibition, % at 3 µM | Q96RJ0 | CHO RD-HGA16 TAAR1, Fluo-8 calcium fluorescence, antagonist | 360,000 compounds, 1.5% hits;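 active = inhibition above a per-plate cutoff, the mean inhibition of test compounds on that plate plus 3 SD, cut at about 49% in these data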;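 note: 0% = DMSO plus EC80 beta-PEA response and 100% = DMSO alone without agonist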
#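 Test system – hTAAR1-expressing CHO RD-HGA16 cells, Gα16-coupled · Reagent – β-PEA at EC80 concentration, post-compound challenge · Compound dosing – 3 µM, single point · Timing – 140 s kinetic read after compound, 140 s after agonist · Detection – Fluo-8 intracellular calcium dye fluorescence, real-time kinetic reads · Control set – DMSO and EC80 PEA controls · Repeats – n of 1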
# GPR7 antagonist: blocks human GPR7 receptor signaling; GPR7-expressing cells, fluorescence antagonist assay; inhibition, % at 4.4 µM; 290,000 compounds, 1.1% hits; P48145; AID 1861; in the data active = inhibition above about 16%, passing the limit was not always enough;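 note: cells stimulated with the agonist NPW; 0% = agonist with vehicle and 100% = vehicle without agonist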
# Target sequence (P48145 whole entry, looked up): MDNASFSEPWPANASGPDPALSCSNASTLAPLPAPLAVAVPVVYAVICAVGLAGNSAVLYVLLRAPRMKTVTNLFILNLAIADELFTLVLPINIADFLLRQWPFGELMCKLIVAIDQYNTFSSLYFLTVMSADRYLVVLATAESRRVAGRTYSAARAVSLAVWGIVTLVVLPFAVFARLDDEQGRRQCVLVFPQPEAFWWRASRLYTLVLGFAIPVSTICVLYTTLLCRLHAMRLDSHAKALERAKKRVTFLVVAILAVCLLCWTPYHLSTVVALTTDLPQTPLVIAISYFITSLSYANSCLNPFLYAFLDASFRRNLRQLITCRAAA
# OX1R antag-2: blocks the human orexin 1 receptor; 330,000 compounds, 0.43% hits; CHO/OX1R cells, Fluo-8 calcium fluorescence, orexin A; O43613; inhibition, % at 5 µM;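 active = inhibition above its plate's threshold, mean inhibition of all tested compounds on the plate plus 3 SD, cut at about 37% in these data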;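 note: 0% = orexin A challenge wells and 100% = SB-334867-A antagonist wells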
# GPR7 antag conf: human GPR7 antagonism, confirmation assay. shares compounds with GPR7 antagonist. GPR7-expressing cells, calcium fluorescence antagonist mode. inhibition, % at 4.4 µM. 2,400 compounds, 52% hits. AID 1952; in the data active = inhibition above about 24%;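 note: stimulated with the GPR7 agonist NPW; 0% = agonist plus vehicle and 100% = vehicle alone without agonist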
# MCHR1 antagonist: antagonizes human MCHR1, a GPR7 antagonist counter-screen | shares compounds with GPR7 antagonist | MCHR1-expressing cells, fluorescence antagonist assay | inhibition, % at 4.4 µM | 2,400 compounds, 62% hits | AID 2148; in the data active = inhibition above about 22%;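 note: 0% = vehicle with agonist and 100% = vehicle without agonist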
# Active calls of the source: *; / = no result given.
SMILES,TAAR1 ag,CHO parental Ca,OX1R antag-1,TAAR1 antagonist,GPR7 antagonist,OX1R antag-2,GPR7 antag conf,MCHR1 antagonist
O=C1/C(=N\O)Cc2ccccc21,7,-8,15,18,27*,-3,6,-1
Cc1ccc(OCC(=O)NCc2cccnc2)cc1,3,-11,19,-5,24*,-3,-5,5
COC(=O)C1=C(C)N=C2SC(C#N)=C(N)N2C1c1cc(OC)c(OC)c(OC)c1 (stereo not drawn),9,-12,16,-3,28*,-26,-4,-5
CC(C)(C)C(=O)/C(=C/c1ccc(Cl)cc1)n1cncn1,-1,/,/,-13,-2,/,/,/
CCOc1ncccc1C(=O)Nc1ccc2c(c1)OCO2,-2,-20,12,-31,-4,-15,/,/
CCn1c(C)nc2cc(N)ccc21,1,-9,24,-7,27*,-14,-10,1
Cc1cc(C)cc(NC(=O)CCc2ccc(C)o2)c1,-4,-12,15,-10,29*,-22,-12,7
CC(C)NC(=O)COC(=O)c1ccc(Oc2ccccc2)cc1,6,2,18,10,28*,-8,6,35*
O=S(=O)(NCc1cccnc1)c1ccc2c(c1)OCCO2,9,-1,3,-3,23*,0,-19,17
O=C(N/C=C\n1cnc2cc(C(F)(F)F)ccc21)c1ccc([N+](=O)[O-])cc1,3,2,18,-18,16,-25,/,/
COc1ccccc1N(CCC#N)C(=O)CSc1ccc2c(c1)OCCO2,9,-6,6,4,36*,-9,2,8
CCOC(=O)C(C)NC(=O)CCc1nnc2ccc(N3CCCCC3)nn12 (stereo not drawn),2,-3,-2,-22,-17,-8,/,/
CNc1ccccc1C(=O)OCC(=O)c1ccc(F)cc1,-1,-20,2,17,23*,-27,7,16
O=C(NCc1cccnc1)c1cc(-c2ccc(Cl)cc2)oc1C(F)(F)F,4,-27,16,-34,34*,-25,24*,20
Cc1ccc(CC(=O)Nc2nc3ccccc3s2)cc1,19,-18,21,4,9,-15,/,/
COc1ccc(-n2nc([N+](=O)[O-])c(=NCc3ccco3)n2O)cc1,8,7,43,4,2,1,/,/
CN(C)S(=O)(=O)c1cccc(NC(=O)CSc2nc3ccccc3[nH]2)c1,10,-3,26,10,-14,-3,/,/
CCCCc1noc2c1/C(=N\O)CC(c1ccccc1)C2 (stereo not drawn),0,15,11,-6,41*,5,36*,23*
O=[N+]([O-])c1ccc(N2CCN(c3ccc(F)cc3)CC2)nc1,2,3,2,-7,47*,1,45*,56*
CCN1CCc2c(OCC(=O)Nc3ccccc3)cccc2C1=O,2,-11,11,1,-8,-10,/,/
COc1ccccc1C(=O)NCC(c1cccs1)N1CCc2ccccc21 (stereo not drawn),-2,-27,19,32,/,-26,/,/
CC(=O)Nc1cccc(OCC(=O)Nc2ccccc2)c1,11,2,-3,-7,13,4,/,/
O=C(O)c1cc(O)c2c(c1)[C@H]([C@H]1c3cc(C(=O)O)cc(O)c3C(=O)c3c(O[C@@H]4O[C@H](CO)[C@@H](O)[C@H](O)[C@H]4O)cccc31)c1cccc(OC3O[C@H](CO)[C@@H](O)[C@H](O)[C@H]3O)c1C2=O (stereo partly drawn),0,2,43,-21,/,14,/,/
Cc1ccc(NC(=S)NCC(C)CSc2ccc(Cl)cc2)cc1 (stereo not drawn),1,8,24,0,-12,-8,/,/
COc1ccc(-c2nn(-c3ccccc3)cc2C(=O)Nc2nccs2)cc1,12,-15,26,48,12,-11,/,/
SMILES,TAAR1 ag,CHO parental Ca,OX1R antag-1,TAAR1 antagonist,GPR7 antagonist,OX1R antag-2,GPR7 antag conf,MCHR1 antagonist
CCNc1nc(OCCNS(=O)(=O)c2cc(C)ccc2C)nc(N(C)C)n1,-2,-3,40,-8,-6,-8,/,/
Cc1ccc(C2C3=C(NCCN=C3c3ccccc3)C(=O)N2c2ccccc2)cc1 (stereo not drawn),19,-15,6,9,/,-39,/,19
Cc1ccc(C(C)C)c(OCCNCc2ccccc2)c1,23,2,26,27,30*,-25,21,68*
CC(NCCC(c1ccccc1)c1ccccc1)c1ccccc1 (stereo not drawn),20,0,16,27,28*,-24,51*,55*
Cc1nc2ccc(C(=O)N3CCCC(CO)(Cc4ccc(F)cc4F)C3)cc2nc1C (stereo not drawn),6,-19,11,4,32*,-35,-10,12
CCCCCn1nc(C(=O)N(CCOC)c2c(N)n(CCCC)c(=O)[nH]c2=O)c2ccccc2c1=O,2,0,11,-9,/,-26,/,/
O=C(Nc1cccnc1)c1ccc(COc2ccccc2Br)o1,4,3,22,18,69*,-16,33*,54*
O=C(O)CCCCCNC(=O)c1ccccc1,6,-3,5,4,-3,-24,/,/
O=[N+]([O-])c1c(Nc2ccc(O)cc2)cc(Cl)c2nonc12,-4,61*,99*,63*,83*,76*,94*,102*
O=C(NCc1cccc(C(F)(F)F)c1)c1cc(Cl)ccc1Cl,0,-16,10,18,4,-23,/,/
CCOC(=O)c1cc(OC(=O)Cc2ccc(OC)c(S(=O)(=O)N3CCOCC3)c2)cc(C(=O)OCC)c1,2,/,/,3,/,/,/,/
O=C(NC1CCCCC1)c1cccnc1C(=O)O,5,2,16,-3,-2,-12,/,/
Cc1ccc(C(C)C)c(OCCN(C)C)c1,7,-9,8,10,-7,-18,/,/
CCCN(C(=O)CSc1nnc(-c2ccc3c(c2)OCO3)o1)C1CCS(=O)(=O)C1 (stereo not drawn),1,/,/,-18,/,/,/,/
